Our source for the EC50 and Activity values is ChEMBL document CHEMBL3046908, “Nematicidal activity of (E,E)-2,4-decadienal and (E)-2-decenal from Ailanthus altissima against Meloidogyne javanica” (J Agric Food Chem, 2012).

Converted amounts (≈) assume the structure as drawn. The source made the active and inactive calls. The rule behind the calls is not given here. A value given as a limit tells only on which side of the number the result lay.

Common to all, as to format: functional, organism-based
The subject of assay [1] is Meloidogyne javanica. Kind of assay: Nematicidal Activity against Meloidogyne javanica (root-knot nematode) assessed as death/paralysis of nematodes at 1 hr after immersion in test solution. In a few lines: (§1)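 J2 of an Italian M. javanica population reared two months on tomato in a glasshouse at 25+2 °C. Pure compounds were made up as double-strength solutions (methanol ≤1% v/v final, tween in water) and mixed 1:1 with 15 J2 per well, covered, dark, 28 °C. Paralysis was scored by microscope, 5 replicates, run twice, Schneider-Orelli corrected, EC50 by regression.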

For assay [2], the system named is Meloidogyne javanica. As to the kind of experiment: Nematicidal Activity against Meloidogyne javanica (root-knot nematode) assessed as death/paralysis of nematodes at 1 day after immersion in test solution. The settings on record: 24 h. In a few lines:
as §1

In assay [3] the test system is Meloidogyne javanica. Kind of assay: Nematicidal Activity against Meloidogyne javanica (root-knot nematode) assessed as death/paralysis of nematodes at 25 to 1000 mg/l at 1 hr after immersion in test solution. In a few lines:
(§2)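 Second-stage juveniles (J2) came from an Italian M. javanica population reared two months on tomato in a glasshouse at 25±2 °C. Solutions at double strength were mixed 1:1 with 15 J2 per well, covered, in the dark at 28 °C. Methanol was ≤1% v/v final, and water and 0.3% tween controls were run. Paralysis was scored at 10×. Five replicates per treatment, experiment done twice. Control-corrected (Schneider-Orelli) EC50 was obtained by regression.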

The test system of assay [4] is Meloidogyne javanica. Kind of assay: Nematicidal Activity against Meloidogyne javanica (root-knot nematode) assessed as death/paralysis of nematodes at 25 to 1000 mg/l at 1 day after immersion in test solution. A digest of the protocol: as §2

On to `CCCCC/C=C/C=C/C=O`, for which the concentration for a half-maximal effect (EC50) – broadly, the concentration that produces a half-maximal response – amounted to 7.53 µg/mL (≈ 49.5 µM) in the assay on Meloidogyne javanica [1] and 11.7 µg/mL (≈ 76.9 µM) with Meloidogyne javanica [2].

In the case of `CCCCC/C=C/C=O`, the EC50 in the assay on Meloidogyne javanica [2] was greater than 25 µg/mL. The outcome in the assay on Meloidogyne javanica [3] was inactive.

Regarding `CCCCCCCC/C=C/C=O`, the concentration for a half-maximal effect (EC50) in the assay on Meloidogyne javanica [1] and in the assay on Meloidogyne javanica [2] was greater than 25 µg/mL each time.

Regarding `CCCCCC=O`, the result in the assay on Meloidogyne javanica [4] and in the assay on Meloidogyne javanica [3] was inactive.

With `CCCCCCC=O`, the outcome in the assay on Meloidogyne javanica [4] and with Meloidogyne javanica [3] was inactive.

`O=Cc1ccc(CO)o1` [AES-103]: the EC50 with Meloidogyne javanica [1] and in the assay on Meloidogyne javanica [2] was greater than 25 µg/mL in each case.

As to `CCOP(=O)(SC(C)CC)N1CCSC1=O` (stereo not given) [FOSTHIAZATE], the EC50 in the assay with Meloidogyne javanica [1] is greater than 25 µg/mL; in the assay on Meloidogyne javanica [2], 15.9 µg/mL (≈ 56.1 µM).

Consider `O=Cc1ccco1` [FURFURAL], for which the EC50 in the assay with Meloidogyne javanica [1] was greater than 25 µg/mL; in the assay with Meloidogyne javanica [2], 21.8 µg/mL (≈ 227 µM).

For `CCCCCCCCC=O` [NONANAL], in the assay with Meloidogyne javanica [1], the EC50 was greater than 50 µg/mL. The result in the assay with Meloidogyne javanica [4] was inactive.

For `CCCCCCC/C=C/C=O` [TRANS-2-DECENAL], the EC50 with Meloidogyne javanica [1] amounted to 11.8 µg/mL (≈ 76.2 µM); in the assay on Meloidogyne javanica [2], 20.4 µg/mL (≈ 132 µM).
